Laboratory results taken from ChEMBL document CHEMBL1124595, “Synthesis and biological activity of 3-substituted imidazo[1,2-a]pyridines as antiulcer agents” (1989).

Columns and labels:
Type in all cases: functional
Rattus norvegicus [1] = experiment: Cytoprotective activity in rats when administered 50 mg/kg perorally (Hydrochloric acid as necrotic agent); conditions: route oral
Outline: (§1)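 Food was withheld for 24 h and water for 1½–18 h. Rats were dosed orally (3–12 mL vehicle/kg) 60 min before 0.75 N HCl, 3.0 mL/kg by gavage. They were killed 60 min after insult, and the stomach was opened along the greater curvature and photographed. Lesion area score ÷4 gave mm²; group mean was compared with controls as % inhibition. Five animals per dose, standard error.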

Rattus norvegicus [2] = experiment: Cytoprotective activity in rat when administered 50 mg/kg perorally (Ethyl alcohol as necrotic agent); conditions: route oral
Outline: as §1, with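 “100% ethanol,” for “0.75 N HCl,”, “lesser” for “greater”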

Rattus norvegicus [3] = experiment: Antisecretory activity in gastric fistula rat when administered perorally; conditions: Stomach, po
Outline: (§2)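 Chronic gastric fistula rats dosed orally. Activity was taken as percent inhibition of gastric acid secretion. The dose giving 50% inhibition (ED50) was calculated by probit analysis.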

Rattus norvegicus [4] = experiment: Cytoprotective activity in rats when administered 50 mg/kg perorally per orally (Hydrochloric acid as necrotic agent); conditions: route oral; outline: as §1
Rattus norvegicus [5] = experiment: Antisecretory activity in gastric fistula rat when administered per orally; conditions: Stomach, po; outline: as §2
Rattus norvegicus [6] = experiment: Cytoprotective activity in rat when administered 0.25 mg/kg perorally (Ethyl alcohol as necrotic agent); conditions: route oral
Outline: as §1, with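 “100% ethanol,” for “0.75 N HCl,”, “lesser” for “greater”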

Rattus norvegicus [7] = experiment: Cytoprotective activity in rats when administered 0.10 mg/kg perorally per orally (Hydrochloric acid as necrotic agent); conditions: route oral; outline: as §1
Rattus norvegicus [8] = experiment: Cytoprotective activity in rats when administered 30 mg/kg perorally (Hydrochloric acid as necrotic agent); conditions: route oral; outline: as §1
Rattus norvegicus [9] = experiment: Cytoprotective activity in rat when administered 30 mg/kg perorally (Ethyl alcohol as necrotic agent); conditions: route oral
Outline: as §1, with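 “100% ethanol,” for “0.75 N HCl,”, “lesser” for “greater”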

Rattus norvegicus [10] = experiment: Cytoprotective activity in rats when administered 100 mg/kg perorally (Hydrochloric acid as necrotic agent); conditions: route oral; outline: as §1

Compound	inhibition in vivo at 50 mg/kg (Rattus norvegicus [1]) [%]	inhibition in vivo at 50 mg/kg (Rattus norvegicus [2]) [%]	ED50 (Rattus norvegicus [3]) [mg/kg]	also measured
Cc1nc2c(OCc3ccccc3)cccn2c1C(C)SCCNc1n[s+]([O-])nc1N (configuration not stated)	57	57	> 25	–
Cc1nc2ccccn2c1CSCC/N=c1/c(O)c(O)c1=N	–	0	–	inhibition in vivo at 50 mg/kg (Rattus norvegicus [4]): 34%; ED50 (Rattus norvegicus [5]): > 25 mg/kg
Cc1nc2ccccn2c1CSCCNc1nsnc1N	24	70	> 25	–
Cc1nc2ccccn2c1CSCCNc1n[s+]([O-])nc1N (configuration not stated)	–	2	> 25	–
Cc1nc2ccccn2c1C(C)SCCNc1nsnc1N (configuration not stated)	51	54	> 25	–
CCCCC[C@H](O)/C=C/[C@H]1[C@H](O)CC(=O)[C@@H]1C/C=C\CCCC(=O)O [DINOPROSTONE]	–	–	–	ED50 (Rattus norvegicus [5]): 0.83 mg/kg; inhibition in vivo at 0.25 mg/kg (Rattus norvegicus [6]): 89%; inhibition in vivo at 0.1 mg/kg (Rattus norvegicus [7]): 70%
Cc1nc2c(OCc3ccccc3)cccn2c1C(C)SCCNc1nsnc1N (configuration not stated)	–	–	> 25	inhibition in vivo at 30 mg/kg (Rattus norvegicus [8]): 62%; inhibition in vivo at 30 mg/kg (Rattus norvegicus [9]): 84%
C/N=C(/NC#N)NCCSCc1c(C)nc2ccccn12	60	–	> 25	inhibition in vivo at 30 mg/kg (Rattus norvegicus [9]): 97%
Cc1nc2c(OCc3ccccc3)cccn2c1CC#N	–	–	0.9	inhibition in vivo at 100 mg/kg (Rattus norvegicus [10]): 68%; inhibition in vivo at 30 mg/kg (Rattus norvegicus [9]): 90%
Cc1nc2ccccn2c1C(C)SCC/N=c1/c(O)c(O)c1=N (configuration not stated)	–	7	–	inhibition in vivo at 50 mg/kg (Rattus norvegicus [4]): 27%; ED50 (Rattus norvegicus [5]): > 25 mg/kg
Cc1nc2ccccn2c1C(C)SCCNc1n[s+]([O-])nc1N (configuration not stated)	36	47	> 25	–
